Reference: ChEMBL document CHEMBL4177566, “Rational design, synthesis and preliminary antitumor activity evaluation of a chlorambucil derivative with potent DNA/HDAC dual-targeting inhibitory activity” (Bioorg Med Chem Lett, 2017)
The source made the active and inactive calls. No cut-off for these calls is given here.

Experiments:
[1] = test system: A-375; test: Induction of apoptosis in human A375 cells assessed as late apoptotic cells at 16 uM after 72 hrs by Annexin/propidium iodide staining based flow cytometry (reference value: 6.95%); assay type: functional
[2] = test system: A549; test: Antiproliferative activity against human A549 cells after 72 hrs by CCK8 assay; assay type: functional, cell-based; settings: for IC50: A549, 72 h
In short: (§1)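 CCK-8 viability read-out on four human cancer lines (HepG2, A549, HCT116, A375) over a range of concentrations. IC50 is the concentration that reduces viability to 50%. Values are means of three experiments.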

[3] = test system: A-375; test: Cell cycle arrest in human A375 cells assessed as accumulation at G0/G1 phase at 8 uM after 72 hrs by propidium iodide staining based flow cytometry (reference value: 83.6%); assay type: functional
[4] = organism: Homo sapiens; test: Induction of DNA damage in human A375 cells assessed as increase in gammaH2AX level at 16 uM after 48 hrs by high throughput assay relative to control; assay type: cell-based
In short: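 A375 cells were exposed for 48 h at 8 and 16 µM. Histone H2AX phosphorylation (γH2AX, a double-strand-break marker) was detected with the EpiQuik In Situ DNA Damage Assay kit following the maker's protocol. Results are expressed as percent of the untreated control, as mean ± SD (n=3), with a t-test for significance.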

[5] = test system: HCT-116; test: Antiproliferative activity against human HCT116 cells after 72 hrs by CCK8 assay; assay type: functional, cell-based; settings: for IC50: HCT-116, 72 h; in short: as §1
[6] = test system: HepG2; test: Antiproliferative activity against human HepG2 cells after 72 hrs by CCK8 assay; assay type: functional, cell-based; settings: for IC50: HepG2, 72 h; in short: as §1
[7] = test system: A-375; test: Antiproliferative activity against human A375 cells after 72 hrs by CCK8 assay; assay type: functional, cell-based; settings: for IC50: A-375, 72 h; in short: as §1
[8] = target: Histone deacetylase (Homo sapiens) (UniProt Q13547+O15379+Q9UBN7+Q92769+Q9UQL6+Q8WUI4+Q9BY41+Q96DB2+P56524+Q9UKV0+Q969S8); test: Inhibition of HDAC in human HeLa nuclear extract up to 10000 uM preincubated with cells followed by flour de lys-green substrate addition measured after 1 hr by fluorescence assay
[9] = test system: A-375; test: Anticlonogenic activity against human A375 cells after 7 days by crystal violet staining based assay; assay type: functional, cell-based
[10] = test system: A-375; test: Induction of apoptosis in human A375 cells assessed as early apoptotic cells at 2 uM after 72 hrs by Annexin/propidium iodide staining based flow cytometry (reference value: 1.62%); assay type: functional
[11] = test system: A-375; test: Induction of apoptosis in human A375 cells assessed as live cells at 8 uM after 72 hrs by Annexin/propidium iodide staining based flow cytometry (reference value: 86.07%); assay type: functional
[12] = test system: A-375; test: Induction of apoptosis in human A375 cells assessed as live cells at 16 uM after 72 hrs by Annexin/propidium iodide staining based flow cytometry (reference value: 86.07%); assay type: functional
[13] = target: T1, Protein deacetylase HDAC6 (Homo sapiens, UniProt Q9UBN7); test: Inhibition of recombinant human His-tagged HDAC6 expressed in baculovirus infected insect cells preincubated with enzyme followed by flour de lys-green substrate addition measured after 1 hr by fluorescence assay
T1 sequence (Q9UBN7 whole entry): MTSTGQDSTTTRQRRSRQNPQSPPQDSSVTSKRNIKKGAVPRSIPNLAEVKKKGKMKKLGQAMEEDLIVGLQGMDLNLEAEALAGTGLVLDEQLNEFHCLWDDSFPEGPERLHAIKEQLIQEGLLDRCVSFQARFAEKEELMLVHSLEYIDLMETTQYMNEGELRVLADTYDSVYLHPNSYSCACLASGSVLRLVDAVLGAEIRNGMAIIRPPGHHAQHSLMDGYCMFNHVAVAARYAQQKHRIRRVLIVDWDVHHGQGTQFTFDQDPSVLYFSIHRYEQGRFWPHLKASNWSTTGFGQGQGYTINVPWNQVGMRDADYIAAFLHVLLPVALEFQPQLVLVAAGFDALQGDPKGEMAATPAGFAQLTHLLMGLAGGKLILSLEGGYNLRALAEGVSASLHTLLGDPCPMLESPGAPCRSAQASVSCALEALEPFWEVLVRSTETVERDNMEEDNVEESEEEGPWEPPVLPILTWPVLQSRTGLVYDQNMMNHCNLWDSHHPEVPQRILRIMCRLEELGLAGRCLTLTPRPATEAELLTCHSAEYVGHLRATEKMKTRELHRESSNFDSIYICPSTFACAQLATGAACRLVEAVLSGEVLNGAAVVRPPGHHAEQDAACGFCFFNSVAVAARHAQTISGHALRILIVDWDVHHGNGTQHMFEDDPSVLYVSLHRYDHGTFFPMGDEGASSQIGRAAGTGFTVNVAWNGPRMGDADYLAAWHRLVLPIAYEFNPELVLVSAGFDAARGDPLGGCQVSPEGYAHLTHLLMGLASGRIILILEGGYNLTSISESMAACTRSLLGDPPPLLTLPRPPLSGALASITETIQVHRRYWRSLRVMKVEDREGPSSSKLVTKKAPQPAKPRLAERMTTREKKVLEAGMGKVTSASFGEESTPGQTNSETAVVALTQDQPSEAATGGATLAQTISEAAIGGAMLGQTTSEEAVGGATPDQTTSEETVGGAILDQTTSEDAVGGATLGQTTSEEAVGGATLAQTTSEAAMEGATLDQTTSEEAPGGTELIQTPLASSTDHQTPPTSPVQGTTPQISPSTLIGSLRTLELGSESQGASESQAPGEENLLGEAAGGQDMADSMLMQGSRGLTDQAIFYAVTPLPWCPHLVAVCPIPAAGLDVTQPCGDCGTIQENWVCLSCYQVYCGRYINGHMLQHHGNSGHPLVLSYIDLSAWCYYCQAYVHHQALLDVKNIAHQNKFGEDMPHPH

[14] = target: Histone deacetylase 2 (Homo sapiens, UniProt Q92769); test: Inhibition of recombinant human HDAC2 preincubated with enzyme followed by flour de lys-green substrate addition measured after 1 hr by fluorescence assay
[15] = test system: A-375; test: Induction of apoptosis in human A375 cells after 72 hrs by Annexin/propidium iodide staining based flow cytometry; assay type: functional, cell-based
[16] = test system: A-375; test: Induction of apoptosis in human A375 cells assessed as early apoptotic cells at 8 uM after 72 hrs by Annexin/propidium iodide staining based flow cytometry (reference value: 1.62%); assay type: functional
[17] = test system: A-375; test: Induction of apoptosis in human A375 cells assessed as late apoptotic cells at 2 uM after 72 hrs by Annexin/propidium iodide staining based flow cytometry (reference value: 6.95%); assay type: functional
[18] = test system: A-375; test: Cell cycle arrest in human A375 cells assessed as accumulation at G2/M phase at 8 uM after 72 hrs by propidium iodide staining based flow cytometry (reference value: 12.6%); assay type: functional
[19] = test system: A-375; test: Induction of apoptosis in human A375 cells assessed as necrotic cells at 8 uM after 72 hrs by Annexin/propidium iodide staining based flow cytometry (reference value: 1.36%); assay type: functional
[20] = test system: A-375; test: Induction of apoptosis in human A375 cells assessed as necrotic cells at 2 uM after 72 hrs by Annexin/propidium iodide staining based flow cytometry (reference value: 1.36%); assay type: functional
[21] = test system: A-375; test: Induction of apoptosis in human A375 cells assessed as live cells at 2 uM after 72 hrs by Annexin/propidium iodide staining based flow cytometry (reference value: 86.07%); assay type: functional
[22] = test system: A-375; test: Induction of apoptosis in human A375 cells assessed as late apoptotic cells at 8 uM after 72 hrs by Annexin/propidium iodide staining based flow cytometry (reference value: 6.95%); assay type: functional
[23] = test system: A-375; test: Cell cycle arrest in human A375 cells assessed as accumulation at S phase at 8 uM after 72 hrs by propidium iodide staining based flow cytometry (reference value: 3.8%); assay type: functional
[24] = test system: A-375; test: Induction of apoptosis in human A375 cells assessed as early apoptotic cells at 16 uM after 72 hrs by Annexin/propidium iodide staining based flow cytometry (reference value: 1.62%); assay type: functional
[25] = target: Histone deacetylase 1 (Homo sapiens, UniProt Q13547); test: Inhibition of recombinant human HDAC1 (482 residues) expressed in baculovirus infected insect cells preincubated with enzyme followed by flour de lys-green substrate addition measured after 1 hr by fluorescence assay
[26] = test system: A-375; test: Induction of apoptosis in human A375 cells assessed as necrotic cells at 16 uM after 72 hrs by Annexin/propidium iodide staining based flow cytometry (reference value: 1.36%); assay type: functional
[27] = test system: A-375; test: Anticlonogenic activity against human A375 cells at 2 to 16 uM after 7 days by crystal violet staining based assay; assay type: functional, cell-based

Histone deacetylase 2, sequence (Q92769 whole entry): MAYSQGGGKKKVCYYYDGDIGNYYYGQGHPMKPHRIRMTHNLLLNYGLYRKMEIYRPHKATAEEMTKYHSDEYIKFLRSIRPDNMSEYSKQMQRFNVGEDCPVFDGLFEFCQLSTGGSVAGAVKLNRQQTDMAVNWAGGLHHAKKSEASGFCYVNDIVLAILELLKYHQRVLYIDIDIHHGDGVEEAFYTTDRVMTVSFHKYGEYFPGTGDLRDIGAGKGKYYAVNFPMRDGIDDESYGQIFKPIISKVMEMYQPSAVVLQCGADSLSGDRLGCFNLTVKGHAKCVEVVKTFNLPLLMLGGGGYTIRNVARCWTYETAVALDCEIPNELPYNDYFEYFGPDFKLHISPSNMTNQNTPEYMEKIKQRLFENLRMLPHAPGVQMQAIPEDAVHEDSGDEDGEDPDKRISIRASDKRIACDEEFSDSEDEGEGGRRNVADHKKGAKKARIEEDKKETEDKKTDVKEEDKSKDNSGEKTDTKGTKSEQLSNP
Histone deacetylase 1, sequence (Q13547 whole entry): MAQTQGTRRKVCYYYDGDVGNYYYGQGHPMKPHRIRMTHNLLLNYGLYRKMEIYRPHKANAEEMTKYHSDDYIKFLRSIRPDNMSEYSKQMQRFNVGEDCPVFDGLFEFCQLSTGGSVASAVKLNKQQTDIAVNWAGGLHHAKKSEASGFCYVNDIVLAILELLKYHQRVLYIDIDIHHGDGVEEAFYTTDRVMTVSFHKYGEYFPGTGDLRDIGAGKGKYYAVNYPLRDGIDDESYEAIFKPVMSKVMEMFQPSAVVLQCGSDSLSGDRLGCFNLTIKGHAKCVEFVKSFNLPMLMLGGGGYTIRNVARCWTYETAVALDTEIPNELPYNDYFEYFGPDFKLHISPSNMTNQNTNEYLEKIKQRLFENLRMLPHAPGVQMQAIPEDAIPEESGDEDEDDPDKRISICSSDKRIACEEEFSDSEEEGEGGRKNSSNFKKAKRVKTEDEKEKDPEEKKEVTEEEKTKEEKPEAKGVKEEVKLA

SMILES	Activity [1] [%]	IC50 [2] [µM]	Activity [3] [%]	Activity [4] [%]	IC50 [5] [µM]	IC50 [6] [µM]	IC50 [7] [µM]	Activity [10] [%]	Activity [11] [%]	Activity [12] [%]	Activity [16] [%]	Activity [17] [%]	Activity [18] [%]	Activity [19] [%]	Activity [20] [%]	Activity [21] [%]	Activity [22] [%]	Activity [23] [%]	Activity [24] [%]	Activity [26] [%]	further results
O=C(CCCCCCC(=O)Nc1ccc(N(CCCl)CCCl)cc1)NO	53.54	4.4	27.7	224	3.2	6.1	6.2	3.31	50.76	30.42	16.02	10.26	66.5	3.27	2.07	84.36	29.95	5.8	13.29	2.75	Activity [2]: Dose-dependent effect; Activity [5]: Dose-dependent effect; Activity [6]: Dose-dependent effect; Activity [7]: Dose-dependent effect; inhibition [8]: Active; Activity [9]: Dose-dependent effect; IC50 [13]: 0.62 µM; IC50 [14]: 0.24 µM; Activity [15]: Dose-dependent effect; IC50 [25]: 0.27 µM
O=C(O)CCCc1ccc(N(CCCl)CCCl)cc1 [CHLORAMBUCIL]	18.21	22.2	47	129	57.6	112	69.2	1.62	87.14	71.14	2.11	6.95	47.6	2.34	1.36	90.07	8.41	5.4	4.21	6.44	Activity [27]: Active
